Experimental data taken from ChEMBL document CHEMBL4350966 (J Med Chem, 2019).

Columns and labels:
fMet-Leu-Phe receptor [1] = biological target: T1, fMet-Leu-Phe receptor (Homo sapiens, UniProt P21462); experiment: Biased agonist activity at human FPR1 expressed in FlpIn-CHO cells assessed as intracellular calcium mobilization by Fluo-4-AM dye based fluorescence assay; assay type: functional, cell-based
T1 sequence (P21462 whole entry): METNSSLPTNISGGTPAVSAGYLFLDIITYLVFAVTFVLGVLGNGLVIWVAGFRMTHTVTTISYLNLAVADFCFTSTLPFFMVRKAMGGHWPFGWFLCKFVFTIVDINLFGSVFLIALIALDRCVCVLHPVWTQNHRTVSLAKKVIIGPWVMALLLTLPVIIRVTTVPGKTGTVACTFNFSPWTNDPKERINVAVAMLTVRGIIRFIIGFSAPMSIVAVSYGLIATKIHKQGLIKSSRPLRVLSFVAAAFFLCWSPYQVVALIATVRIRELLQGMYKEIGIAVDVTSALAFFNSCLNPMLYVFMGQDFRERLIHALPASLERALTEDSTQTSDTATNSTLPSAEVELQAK
Summary of the method: (§1)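 Agonist transduction coefficients (Log(τ/KA)) for each signaling output estimated with an extension of the Black-Leff operational model. Values normalized to a reference ligand and to Ca2+ mobilization as reference pathway, giving ΔLog(τ/KA) and Log(bias factors). Data are mean ± SEM of 4 independent experiments, each performed in duplicate.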

fMet-Leu-Phe receptor [2] = biological target: T1, fMet-Leu-Phe receptor; experiment: Biased agonist activity at human FPR1 expressed in FlpIn-CHO cells assessed as stimulation of ERK1/2 phosphorylation measured after 7 mins by Alphascreen assay; assay type: cell-based; summary of the method: as §1
[3] = Lipophilicity, log P of the compound by chromatographic method; assay type: physicochemical
Summary of the method: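 Lipophilicity ([…]) measured chromatographically.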

[4] = Protein binding in human plasma by chromatographic method; assay type: ADME, cell-free; conditions: read-out: PPB (converted)
Summary of the method: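 Human plasma protein binding estimated by a chromatographic method; reported as percent bound.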

[5] = Intrinsic clearance in human liver microsomes assessed per mg protein; assay type: ADME, Microsome
Summary of the method: (§2)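 Intrinsic clearance measured in vitro in mouse and human liver microsomes; reported as μL/min/mg protein.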

[6] = Kinetic solubility of the compound at pH 6.5; assay type: physicochemical; conditions: buffer, read-out: Kinetic_solubility
Summary of the method: (§3)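 Kinetic solubility measured by nephelometry at pH 2.0 and pH 6.5; reported in μg/mL.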

[7] = biological target: T2, N-formyl peptide receptor 2 (Homo sapiens, UniProt P25090); experiment: Biased agonist activity at human FPR2 expressed in FlpIn-CHO cells assessed as stimulation of ERK1/2 phosphorylation measured after 7 mins by Alphascreen assay; assay type: cell-based; summary of the method: as §1
T2 sequence (P25090 whole entry): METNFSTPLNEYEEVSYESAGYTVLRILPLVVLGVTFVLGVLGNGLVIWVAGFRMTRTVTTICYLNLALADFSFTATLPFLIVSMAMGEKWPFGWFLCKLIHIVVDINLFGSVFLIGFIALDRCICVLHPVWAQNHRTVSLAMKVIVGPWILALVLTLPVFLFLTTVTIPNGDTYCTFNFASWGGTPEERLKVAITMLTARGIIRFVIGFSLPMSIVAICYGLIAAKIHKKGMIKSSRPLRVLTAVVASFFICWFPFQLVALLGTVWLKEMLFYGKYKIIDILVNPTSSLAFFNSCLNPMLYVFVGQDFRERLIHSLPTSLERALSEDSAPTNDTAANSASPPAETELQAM

[8] = biological target: T2, N-formyl peptide receptor 2; experiment: Biased agonist activity at human FPR2 expressed in FlpIn-CHO cells assessed as intracellular calcium mobilization by Fluo-4-AM dye based fluorescence assay; assay type: functional, cell-based; summary of the method: as §1
[9] = Kinetic solubility of the compound at pH 2; assay type: physicochemical; conditions: buffer, read-out: Kinetic_solubility; summary of the method: as §3
[10] = biological target: T3, fMet-Leu-Phe receptor (Homo sapiens) (UniProt P21462); experiment: Bias factor, transduction co-efficient for biased agonist activity at human FPR1 expressed in FlpIn-CHO cells assessed as stimulation of ERK1/2 phosphorylation relative to 1-(4-chlorophenyl)-3-(5-isopropyl-1-methyl-3-oxo-2-phenyl-2,3-dihydro-1H-pyrazol-4-yl)urea to transduction co-efficient for …; assay type: functional, cell-based
T3 sequence (whole entry): T1 sequence (P21462 whole entry)

[11] = Intrinsic clearance in mouse liver microsomes assessed per mg protein; assay type: ADME, Microsome; summary of the method: as §2

Row | SMILES | EC50 (fMet-Leu-Phe receptor [1]; read-out: pEC50 (converted)) | EC50 (fMet-Leu-Phe receptor [2]; read-out: pEC50 (converted)) | other results
1 | COc1cccc(Cc2cc(C)nn(C(C)C(=O)Nc3cccc(F)c3)c2=O)c1 (stereo not drawn) | > 100 µM |  | 
2 | COc1ccccc1Cc1cc(C)nn(CC(=O)Nc2ccccc2Cl)c1=O | > 100 µM | > 100 µM | 
3 | COc1cccc(Cc2cc(C)nn(C(C)C(=O)Nc3ccc(F)cc3)c2=O)c1 (stereo not drawn) | > 100 µM |  | 
4 | COc1cccc(Cc2cc(C)nn(CC(=O)Nc3ccc(Cl)cc3F)c2=O)c1 | > 100 µM | 5.62 µM | 
5 | COc1ccccc1Cc1cc(C)nn(CC(=O)Nc2cccc(Cl)c2)c1=O | > 100 µM | > 100 µM | 
6 | COc1ccccc1Cc1cc(C)nn(C(C)C(=O)Nc2ccc(Br)cc2)c1=O (stereo not drawn) | > 100 µM |  | 
7 | Cc1cc(Cc2ccccc2F)c(=O)n(C(C)C(=O)Nc2ccc(Br)cc2)n1 (stereo not drawn) | > 100 µM |  | 
8 | CCCCC(C(=O)Nc1ccc(Br)cc1)n1nc(C)cc(Cc2cccc(OC)c2OC)c1=O (stereo not drawn) | 0.00646 µM | 0.245 µM | 
9 | COc1ccccc1Cc1cc(C)nn(CC(=O)Nc2ccc(Cl)cc2F)c1=O | > 100 µM | > 100 µM | 
10 | COc1ccc(OC)c(Cc2cc(C)nn(CC(=O)Nc3ccc(Cl)cc3)c2=O)c1 | 6.31 µM |  | 
11 | COc1ccccc1Cc1cc(C)nn(CC(=O)Nc2ccc(OC(F)(F)F)cc2)c1=O | > 100 µM | > 100 µM | 
12 | COc1ccccc1Cc1cc(C)nn(CC(=O)Nc2c(F)cc(Cl)cc2F)c1=O | > 100 µM | > 100 µM | 
13 | CCCCC(C(=O)Nc1ccc(Cl)cc1)n1nc(C)cc(Cc2cccc(OC)c2)c1=O (stereo not drawn) | 5.25 µM | 0.126 µM | 
14 | COc1cccc(Cc2cc(C)nn(C(C)C(=O)Nc3ccc(Cl)cc3)c2=O)c1OC (stereo not drawn) | 0.155 µM | 0.145 µM | 
15 | CCc1ccc(NC(=O)Cn2nc(C)cc(Cc3ccccc3OC)c2=O)cc1 | > 100 µM |  | 
16 | CCCC(C(=O)Nc1ccc(Cl)cc1)n1nc(C)cc(Cc2ccccc2OC)c1=O (stereo not drawn) | 9.77 µM | 6.31 µM | 
17 | COc1ccccc1Cc1cc(C(F)(F)F)nn(CC(=O)Nc2ccc(Cl)cc2)c1=O | > 100 µM | > 100 µM | 
18 | Cc1cc(Cc2ccc(F)cc2)c(=O)n(CC(=O)Nc2ccc(Br)cc2[N+](=O)[O-])n1 | > 100 µM | > 100 µM | 
19 | COc1cccc(Cc2cc(C)nn(C(C)C(=O)Nc3ccccc3Cl)c2=O)c1 (stereo not drawn) | > 100 µM | > 100 µM | 
20 | COc1ccccc1Cc1cc(C)nn(C(C(=O)Nc2ccc(Cl)cc2)C(C)C)c1=O (stereo not drawn) | > 100 µM | 2.82 µM | 
21 | COc1cccc(Cc2cc(C)nn(C(C)C(=O)Nc3ccccc3F)c2=O)c1 (stereo not drawn) | > 100 µM | > 100 µM | 
22 | CCCCC(C(=O)Nc1ccc(Br)cc1)n1nc(C)cc(Cc2ccccc2OC)c1=O (stereo not drawn) | > 100 µM | 0.331 µM | 

Row | SMILES | EC50 (fMet-Leu-Phe receptor [1]; read-out: pEC50 (converted)) | EC50 (fMet-Leu-Phe receptor [2]; read-out: pEC50 (converted)) | other results
23 | COc1ccccc1Cc1cc(C)nn(C(C)C(=O)Nc2ccc(Cl)cc2)c1=O (stereo not drawn) | 17.4 µM | 1.38 µM | 
24 | COc1cccc(Cc2cc(C)nn(CC(=O)Nc3ccc(Cl)cc3)c2=O)c1OC | 0.224 µM | 0.17 µM | 
25 | COc1ccccc1Cc1cc(C)nn(C(C(=O)Nc2ccc(Cl)cc2)C2CC2)c1=O (stereo not drawn) | > 100 µM | > 100 µM | 
26 | CCCCC(C(=O)Nc1ccc(Cl)cc1)n1nc(C(F)(F)F)cc(Cc2ccccc2OC)c1=O (stereo not drawn) | > 100 µM | > 100 µM | 
27 | CCCCC(C(=O)Nc1ccc(Br)cc1)n1nc(C)cc(Cc2cccc(OC)c2)c1=O (stereo not drawn) | 11.5 µM | 0.148 µM | 
28 | COc1cccc(Cc2cc(C)nn(C(C)C(=O)Nc3cccc(Cl)c3)c2=O)c1 (stereo not drawn) | > 100 µM | > 100 µM | 
29 | COc1ccccc1Cc1cc(C)nn(CC(=O)Nc2ccccc2C#N)c1=O | > 100 µM | > 100 µM | 
30 | COc1cccc(Cc2cc(C)nn(CC(=O)Nc3c(F)cc(Cl)cc3F)c2=O)c1 | > 100 µM | > 100 µM | 
31 | COc1ccccc1Cc1cc(C)nn(CC(=O)Nc2ccc(Cl)cc2)c1=O | > 100 µM |  | 
32 | COc1ccccc1Cc1cc(C)nn(CC(=O)Nc2cccc(C#N)c2)c1=O | > 100 µM | > 100 µM | 
33 | Cc1cc(Cc2ccc(F)cc2)c(=O)n(C(C)C(=O)Nc2ccc(Br)cc2)n1 (stereo not drawn) | > 100 µM |  | 
34 | CCC(C(=O)Nc1ccc(Cl)cc1)n1nc(C)cc(Cc2ccccc2OC)c1=O (stereo not drawn) | > 100 µM | 1.86 µM | 
35 | Cc1cc(Cc2ccc(F)cc2)c(=O)n(CC(=O)Nc2c(F)cc(F)cc2[N+](=O)[O-])n1 | > 100 µM | > 100 µM | 
36 | COc1ccc(NC(=O)Cn2nc(C)cc(Cc3ccccc3OC)c2=O)cc1 | > 100 µM |  | 
37 | COc1ccc(Cc2cc(C)nn(C(C)C(=O)Nc3ccc(Br)cc3)c2=O)cc1 (stereo not drawn) | > 100 µM |  | 
38 | COc1ccccc1Cc1cc(C)nn(CC(=O)Nc2ccc(C#N)cc2)c1=O | > 100 µM | > 100 µM | 
39 | Cc1cc(Cc2cccc(F)c2)c(=O)n(C(C)C(=O)Nc2ccc(Br)cc2)n1 (stereo not drawn) | > 100 µM |  | 
40 | COc1cccc(OC)c1Cc1cc(C)nn(CC(=O)Nc2ccc(Cl)cc2)c1=O | 2.82 µM | 2.63 µM | 
41 | COc1cccc(Cc2cc(C)nn(C(C)C(=O)Nc3ccc(Cl)cc3)c2=O)c1 (stereo not drawn) | 6.17 to 25.1 µM |  | logP [3]: 4; fraction unbound [4]: 0.026; microsomal CLint [5]: 273 µL/min/mg; solubility kinetic [6]: < 1.6 µg/mL; EC50 [7]: 9.55 µM; EC50 [8]: > 100 µM; solubility kinetic [9]: < 1.6 µg/mL
42 | COc1ccccc1Cc1cc(C)nn(CC(=O)Nc2ccc(Cl)cc2Cl)c1=O | > 100 µM | > 100 µM | 
43 | CCCCC(C(=O)Nc1ccc(Cl)cc1)n1nc(C)cc(Cc2cccc(OC)c2OC)c1=O (stereo not drawn) | 0.055 µM | 0.0933 µM | EC50 [7]: 0.0617 µM; EC50 [8]: 0.0525 µM
44 | CCCCC(C(=O)Nc1ccc(Cl)cc1)n1nc(C)cc(Cc2ccccc2OC)c1=O (stereo not drawn) |  |  | logP [3]: 5.2; fraction unbound [4]: 0.016; fold change (FC) [10]: 20; EC50 (fMet-Leu-Phe receptor [1]): 0.891 µM; solubility kinetic [6]: < 0.78 µg/mL; microsomal CLint [11]: 233 µL/min/mg; EC50 (fMet-Leu-Phe receptor [2]; read-out: EC50): 0.083 µM; EC50 [7]: 0.0708 µM; EC50 [8]: 0.0513 µM; solubility kinetic [9]: < 0.78 µg/mL
